Laboratory results published in ChEMBL document CHEMBL4610112, “Novel Pyrrolopyridone Bromodomain and Extra-Terminal Motif (BET) Inhibitors Effective in Endocrine-Resistant ER+ Breast Cancer with Acquired Resistance to Fulvestrant and Palbociclib” (J Med Chem, 2020).

Key:
CYP2C19 = CYP2C19 (Homo sapiens, UniProt P33261); assay: Inhibition of human CYP2C19 at 10 uM; type: ADME
[1] = Oral bioavailability in CD1 mouse at 30 mg/kg by LC-MS/MS analysis; type: ADME, organism-based; details: in vivo
How it was run: (§1)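 HCl salt dosed to CD1 mice in 30% PEG400/70% (10% HP-β-CD in water) (v/v), at 1 mg/mL for iv (5 mg/kg) or 3 mg/mL for oral gavage (30 mg/kg). Blood sampled at 0, 0.0833 (iv only), 0.25, 0.5, 1, 2, 4, 8 and 24 h, n = 3 per time point. Plasma levels measured by LC/MS/MS.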

[2] = Kinetic solubility of the compound in pH 7.4 PBS buffer; type: physicochemical; details: read-out: Kinetic_solubility
How it was run: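 Kinetic solubility in PBS at pH 7.4, progesterone as reference compound. Run by a contract lab.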

[3] = Toxicity in human MCF7:TAM1 cells xenografted ovariectomized athymic Nude-Foxn1 mouse assessed as effect on body weight at 50 mg/kg/day, po administered via gavage for 4 weeks; type: organism-based; details: in vivo, 672 h
How it was run: (§2)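 MCF-7:TAM1 tumors established in 4–6-week-old female ovariectomized athymic nude mice (nude/Foxn1) given tamoxifen 1.5 mg/mouse daily. […] Body weight tracked against pretreatment, with overt toxicity signs observed. Vehicle and tamoxifen (1.5 mg/mouse/day po) groups as comparators.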

CYP2D6 = CYP2D6 (Homo sapiens, UniProt P10635); assay: Inhibition of human CYP2D6 at 10 uM; type: ADME
[4] = Half life in human hepatocytes; type: ADME, cell-based, Hepatocyte
[5] = Induction of thrombocytopenia in Sprague-Dawley rat assessed as platelet count […] at 25 mg/kg, po administered via gavage daily for 10 days (reference value: […]); type: organism-based; details: in vivo, 240 h
[6] = Half life in CD1 mouse at 5 mg/kg, iv by LC-MS/MS analysis; type: ADME, organism-based; details: in vivo
How it was run: (§3)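 HCl salt dosed to CD1 mice iv (1 mg/mL) or by oral gavage (3 mg/mL) in 30% PEG400/70% (10% HP-β-CD in water) (v/v). Blood sampled at 0, 0.0833 (iv only), 0.25, 0.5, 1, 2, 4, 8 and 24 h, n = 3 per time point. Plasma levels measured by LC/MS/MS.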

[7] = Intrinsic clearance in human hepatocytes assessed per million cells; type: ADME, cell-based, Hepatocyte; details: read-out: CLH
[8] = Cmax in CD1 mouse at 30 mg/kg, po by LC-MS/MS analysis; type: ADME, organism-based; design: dose 30 mg/kg, route oral; details: in vivo; how it was run: as §3
[9] = Toxicity in human MCF7:TAM1 cells xenografted ovariectomized athymic Nude-Foxn1 mouse assessed as adverse sign t at 50 mg/kg/day, po administered via gavage for 4 weeks; type: organism-based; details: in vivo, 672 h; how it was run: as §2
CYP3A4 = CYP3A4 (Homo sapiens, UniProt P08684); assay: Inhibition of human CYP3A4 at 10 uM; type: ADME
[10] = Protein binding in plasma (unknown origin); type: ADME, cell-free; details: human
How it was run: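 Protein binding reported as percent bound, ketoconazole as reference compound. Run by a contract lab.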

[11] = Half life in CD1 mouse at 30 mg/kg, po by LC-MS/MS analysis; type: ADME, organism-based; details: in vivo; how it was run: as §3
CYP1A2 = CYP1A2 (Homo sapiens, UniProt P05177); assay: Inhibition of human CYP1A2 at 10 uM; type: ADME
MCF7:TAM1 = assay: Antitumor activity against human MCF7:TAM1 cells xenografted in ovariectomized athymic Nude-Foxn1 mouse assessed as tumor growth inhibition at 30 mg/kg/day, po administered via gavage for 4 weeks relative to control; type: functional; details: 672 h, read-out: TGI
How it was run: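 MCF-7:Tam1 tumours established in 4–6 week old female ovariectomized athymic nude mice given daily tamoxifen 1.5 mg/mouse. […] Fulvestrant 1 (mg/mouse)/week sc. Tumour volume measured weekly by calipers as length × width² × π/6.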

CYP2C8 = CYP2C8 (Homo sapiens, UniProt P10632); assay: Inhibition of human CYP2C8 at 10 uM; type: ADME
[12] = Volume of distribution at steady state in CD1 mouse at 5 mg/kg, iv by LC-MS/MS analysis; type: ADME, organism-based; details: in vivo; how it was run: as §1
[13] = AUC in CD1 mouse at 5 mg/kg, iv by LC-MS/MS analysis; type: ADME, organism-based; details: in vivo; how it was run: as §3
CYP2C9 = CYP2C9 (Homo sapiens, UniProt P11712); assay: Inhibition of human CYP2C9 at 10 uM; type: ADME
[14] = Clearance in CD1 mouse at 5 mg/kg, iv by LC-MS/MS analysis; type: ADME, organism-based; details: in vivo; how it was run: as §3
[15] = target: Voltage-gated inwardly rectifying potassium channel KCNH2 (Homo sapiens, UniProt Q12809); assay: Inhibition of human ERG stably expressed in HEK293 cells; type: cell-based
How it was run: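 hERG inhibition measured in HEK293 cells stably transfected with the hERG gene, IC50 determined, dofetilide as positive control. Run by a contract lab.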

CYP2A6 = CYP2A6 (Homo sapiens, UniProt P11509); assay: Inhibition of human CYP2A6 at 10 uM; type: ADME
[16] = Tmax in CD1 mouse at 30 mg/kg, po by LC-MS/MS analysis; type: ADME, organism-based; details: in vivo; how it was run: as §1
[17] = AUC in CD1 mouse at 30 mg/kg, po by LC-MS/MS analysis; type: ADME, organism-based; details: in vivo; how it was run: as §3

Sequence of CYP2C8 (P10632 whole entry): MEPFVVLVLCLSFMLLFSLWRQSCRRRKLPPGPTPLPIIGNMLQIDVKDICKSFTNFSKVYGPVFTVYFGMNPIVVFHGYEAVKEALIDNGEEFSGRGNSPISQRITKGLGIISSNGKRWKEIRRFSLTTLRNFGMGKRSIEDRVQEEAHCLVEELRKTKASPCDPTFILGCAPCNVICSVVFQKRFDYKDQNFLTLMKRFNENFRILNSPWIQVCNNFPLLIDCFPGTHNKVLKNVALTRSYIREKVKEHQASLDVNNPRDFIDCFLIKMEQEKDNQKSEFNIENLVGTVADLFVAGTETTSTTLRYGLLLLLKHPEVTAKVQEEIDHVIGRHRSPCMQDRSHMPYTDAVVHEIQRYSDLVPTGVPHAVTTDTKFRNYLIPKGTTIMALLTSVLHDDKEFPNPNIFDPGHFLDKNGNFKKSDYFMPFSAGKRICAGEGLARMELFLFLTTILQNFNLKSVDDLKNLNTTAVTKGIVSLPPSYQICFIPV
Sequence of Voltage-gated inwardly rectifying potassium channel KCNH2 (Q12809 whole entry): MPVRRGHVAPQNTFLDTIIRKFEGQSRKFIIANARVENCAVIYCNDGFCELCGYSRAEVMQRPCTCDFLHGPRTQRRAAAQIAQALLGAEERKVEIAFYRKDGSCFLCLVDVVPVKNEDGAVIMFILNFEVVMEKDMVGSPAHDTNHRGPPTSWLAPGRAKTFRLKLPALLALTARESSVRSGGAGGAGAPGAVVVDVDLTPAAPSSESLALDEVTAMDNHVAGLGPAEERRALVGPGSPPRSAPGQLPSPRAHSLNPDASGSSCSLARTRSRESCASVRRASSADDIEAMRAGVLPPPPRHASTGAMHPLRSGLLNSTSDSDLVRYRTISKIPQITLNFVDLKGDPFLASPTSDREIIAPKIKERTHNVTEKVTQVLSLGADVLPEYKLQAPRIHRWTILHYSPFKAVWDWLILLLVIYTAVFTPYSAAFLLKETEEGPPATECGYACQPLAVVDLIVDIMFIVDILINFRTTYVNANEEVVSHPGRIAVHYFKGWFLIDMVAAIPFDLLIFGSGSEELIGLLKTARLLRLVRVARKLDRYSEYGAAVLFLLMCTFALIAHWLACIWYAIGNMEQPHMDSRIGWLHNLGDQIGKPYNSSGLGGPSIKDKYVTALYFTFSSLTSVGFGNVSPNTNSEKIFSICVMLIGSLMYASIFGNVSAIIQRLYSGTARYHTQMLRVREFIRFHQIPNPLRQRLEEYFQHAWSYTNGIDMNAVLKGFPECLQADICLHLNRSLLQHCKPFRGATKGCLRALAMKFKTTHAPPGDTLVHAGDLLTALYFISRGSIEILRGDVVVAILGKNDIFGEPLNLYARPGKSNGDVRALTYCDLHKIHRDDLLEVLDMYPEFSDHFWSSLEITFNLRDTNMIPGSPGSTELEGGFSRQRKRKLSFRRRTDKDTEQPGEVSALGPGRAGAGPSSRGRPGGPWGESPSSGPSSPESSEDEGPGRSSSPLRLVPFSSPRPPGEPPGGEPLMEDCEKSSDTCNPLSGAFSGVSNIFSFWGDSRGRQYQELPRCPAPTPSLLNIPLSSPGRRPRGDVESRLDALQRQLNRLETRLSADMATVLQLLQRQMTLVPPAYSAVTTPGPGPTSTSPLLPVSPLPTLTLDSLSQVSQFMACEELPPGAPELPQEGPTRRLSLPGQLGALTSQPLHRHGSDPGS
Sequence of CYP2D6 (P10635 whole entry): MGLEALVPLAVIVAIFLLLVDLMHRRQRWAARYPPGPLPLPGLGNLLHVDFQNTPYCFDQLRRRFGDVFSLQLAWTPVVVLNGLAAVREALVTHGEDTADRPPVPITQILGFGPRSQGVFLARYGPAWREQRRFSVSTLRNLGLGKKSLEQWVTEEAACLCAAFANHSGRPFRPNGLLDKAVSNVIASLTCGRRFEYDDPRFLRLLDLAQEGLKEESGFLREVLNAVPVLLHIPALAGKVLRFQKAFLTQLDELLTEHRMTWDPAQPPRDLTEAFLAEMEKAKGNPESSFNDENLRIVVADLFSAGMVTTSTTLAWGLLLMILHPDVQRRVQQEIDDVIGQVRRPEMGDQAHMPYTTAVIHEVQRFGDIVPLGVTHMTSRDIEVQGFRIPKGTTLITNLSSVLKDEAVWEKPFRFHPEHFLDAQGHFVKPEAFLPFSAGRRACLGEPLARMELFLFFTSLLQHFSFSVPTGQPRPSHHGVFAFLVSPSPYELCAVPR
Sequence of CYP2A6 (P11509 whole entry): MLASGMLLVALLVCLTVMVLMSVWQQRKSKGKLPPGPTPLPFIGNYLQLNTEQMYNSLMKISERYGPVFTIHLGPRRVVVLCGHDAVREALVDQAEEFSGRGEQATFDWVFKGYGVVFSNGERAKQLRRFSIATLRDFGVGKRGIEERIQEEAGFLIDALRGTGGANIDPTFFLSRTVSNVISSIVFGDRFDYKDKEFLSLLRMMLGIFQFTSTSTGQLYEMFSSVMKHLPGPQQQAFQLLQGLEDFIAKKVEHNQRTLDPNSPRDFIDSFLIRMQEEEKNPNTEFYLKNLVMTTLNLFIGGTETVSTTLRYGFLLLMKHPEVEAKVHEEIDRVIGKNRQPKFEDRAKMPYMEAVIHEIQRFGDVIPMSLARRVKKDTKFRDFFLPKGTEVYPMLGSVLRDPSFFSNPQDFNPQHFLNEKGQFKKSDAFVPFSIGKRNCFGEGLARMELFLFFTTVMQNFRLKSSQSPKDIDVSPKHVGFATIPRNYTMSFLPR
Sequence of CYP2C19 (P33261 whole entry): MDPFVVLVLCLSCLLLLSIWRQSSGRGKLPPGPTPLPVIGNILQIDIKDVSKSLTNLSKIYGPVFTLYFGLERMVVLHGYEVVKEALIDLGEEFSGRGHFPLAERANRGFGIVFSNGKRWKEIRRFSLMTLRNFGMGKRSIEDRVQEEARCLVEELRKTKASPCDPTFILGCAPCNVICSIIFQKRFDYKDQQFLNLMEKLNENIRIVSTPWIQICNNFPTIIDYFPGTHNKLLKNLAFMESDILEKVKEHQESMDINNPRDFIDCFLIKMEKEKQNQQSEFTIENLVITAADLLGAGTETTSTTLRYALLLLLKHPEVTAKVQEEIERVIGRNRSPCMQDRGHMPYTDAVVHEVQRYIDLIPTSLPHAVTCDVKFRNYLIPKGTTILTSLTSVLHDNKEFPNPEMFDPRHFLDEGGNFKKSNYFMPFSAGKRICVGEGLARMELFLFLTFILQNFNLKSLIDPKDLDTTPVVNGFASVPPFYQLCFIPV
Sequence of CYP1A2 (P05177 whole entry): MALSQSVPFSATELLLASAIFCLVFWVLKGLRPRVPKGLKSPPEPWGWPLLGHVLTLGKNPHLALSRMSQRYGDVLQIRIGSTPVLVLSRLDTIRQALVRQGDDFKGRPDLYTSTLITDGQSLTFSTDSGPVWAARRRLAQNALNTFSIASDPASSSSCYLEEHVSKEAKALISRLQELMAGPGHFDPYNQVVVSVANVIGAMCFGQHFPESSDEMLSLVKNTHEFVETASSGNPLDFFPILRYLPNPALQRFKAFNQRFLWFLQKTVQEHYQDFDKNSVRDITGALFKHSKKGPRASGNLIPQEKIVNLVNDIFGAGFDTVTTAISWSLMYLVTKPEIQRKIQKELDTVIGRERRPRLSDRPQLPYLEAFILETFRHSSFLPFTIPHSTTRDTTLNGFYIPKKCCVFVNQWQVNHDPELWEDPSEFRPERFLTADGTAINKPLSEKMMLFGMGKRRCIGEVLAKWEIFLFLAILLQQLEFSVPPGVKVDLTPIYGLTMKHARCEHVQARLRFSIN
Sequence of CYP2C9 (P11712 whole entry): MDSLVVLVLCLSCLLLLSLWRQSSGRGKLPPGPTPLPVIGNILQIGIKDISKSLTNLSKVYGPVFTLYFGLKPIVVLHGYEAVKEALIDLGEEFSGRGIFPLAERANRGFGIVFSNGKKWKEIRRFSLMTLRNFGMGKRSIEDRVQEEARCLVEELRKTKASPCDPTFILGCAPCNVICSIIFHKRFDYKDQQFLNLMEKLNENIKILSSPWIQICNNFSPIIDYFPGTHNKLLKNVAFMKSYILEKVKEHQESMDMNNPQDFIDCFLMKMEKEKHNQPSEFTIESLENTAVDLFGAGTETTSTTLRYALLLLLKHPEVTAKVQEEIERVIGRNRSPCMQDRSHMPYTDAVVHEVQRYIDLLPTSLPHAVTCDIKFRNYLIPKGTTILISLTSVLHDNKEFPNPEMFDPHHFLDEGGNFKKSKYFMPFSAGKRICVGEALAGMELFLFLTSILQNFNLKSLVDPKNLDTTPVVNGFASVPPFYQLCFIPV
Sequence of CYP3A4 (P08684 whole entry): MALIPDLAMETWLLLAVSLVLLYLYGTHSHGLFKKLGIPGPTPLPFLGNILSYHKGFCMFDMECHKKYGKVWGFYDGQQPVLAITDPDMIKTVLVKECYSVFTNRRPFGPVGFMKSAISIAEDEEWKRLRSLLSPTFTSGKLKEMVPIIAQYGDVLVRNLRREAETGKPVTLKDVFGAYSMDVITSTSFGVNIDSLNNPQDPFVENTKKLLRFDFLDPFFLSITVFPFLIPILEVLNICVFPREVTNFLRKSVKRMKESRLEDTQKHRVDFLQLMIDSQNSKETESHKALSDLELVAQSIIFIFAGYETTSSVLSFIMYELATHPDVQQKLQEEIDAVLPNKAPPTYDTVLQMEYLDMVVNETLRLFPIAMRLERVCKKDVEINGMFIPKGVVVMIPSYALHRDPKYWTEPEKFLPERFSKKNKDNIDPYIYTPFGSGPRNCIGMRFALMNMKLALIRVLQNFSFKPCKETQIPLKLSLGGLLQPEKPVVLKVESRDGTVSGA

CCS(=O)(=O)Nc1cc(-c2cn(C)c3c(=O)[nH]ccc23)cc2c1ccn2C(C)(c1ccccn1)c1ccccn1.Cl
inhibition at 10 µM (CYP2C19): 31.8%
F [1]: 49%
solubility kinetic [2]: 73.4 µM
Activity [3]: Non-Toxic
inhibition at 10 µM (CYP2D6): 14.5%
t1/2 [4]: 3.37 h
platelet count [5]: 1050 10^3/µL
t1/2 [6]: 1.95 h
hepatocyte CLint [7]: 6.86 µL/min/1e6 cells
Cmax [8]: 3090 ng/mL
Activity [9]: Non-Toxic
inhibition at 10 µM (CYP3A4): 50.6%
PPB [10]: 97.98%
t1/2 [11]: 2.9 h
inhibition at 10 µM (CYP1A2): 2.29%
inhibition in vivo at 30 mg/kg/day (MCF7:TAM1): 106%
inhibition at 10 µM (CYP2C8): 84.2%
Vdss [12]: 1.49 L/kg
AUC [13]: 3208 ng·h/mL
inhibition at 10 µM (CYP2C9): 30.7%
clearance [14]: 25.5 mL/min/kg
IC50 [15]: 29.3 µM
inhibition at 10 µM (CYP2A6): 7.47%
Tmax [16]: 0.25 h
AUC [17]: 9598 ng·h/mL
